# Results from different studies.
# Each line is one published result; the experiments were not run side by side.
# Target: Mitogen-activated protein kinase kinase kinase kinase 4 (MAP4K4, Homo sapiens, UniProt O95819)
SMILES,test,conditions,remaining binding
O=C(NCCCN1CCOCC1)c1ccc(Nc2nccc(-c3cc4ccccc4s3)n2)cc1,"binding, competition with immobilised ligand",1 µM,100%
O=C(Nc1c[nH]nc1C(=O)NC1CCNCC1)c1cc(F)cc(F)c1,"binding, competition with immobilised ligand",1 µM,100%
COc1cnc(Nc2cccc(S(N)(=O)=O)c2)nc1N1CCN(c2ccccc2)CC1,"binding, competition with immobilised ligand",1 µM,87%
FC(F)(F)Oc1cccc(-c2cnc3ccc(-c4ccncc4)nn23)c1,"cell-free assay, competition with immobilised ligand",5 µM,49%
O=C(NCCCC1CCCCC1)c1ccc(CNC(=O)c2cnn(-c3ccccc3)c2C(F)(F)F)cc1,"cell-free assay, competition with immobilised ligand",0.1 µM,81%
O=C(NCCCN1CCOCC1)c1ccc(Nc2ncc(Cl)c(-c3ccc(Cl)s3)n2)cc1,"binding, competition with immobilised ligand",1 µM,67%
CN(c1nccc(-c2cnn3ncccc23)n1)C1CC1,binding,1 µM,13%
O=C(c1ccc(Nc2ncc(Cl)c(-c3ccc(Cl)s3)n2)cc1)N1CCC(N2CCCC2)CC1,"binding, competition with immobilised ligand",1 µM,26%
CCCOc1ccc([C@H]2[C@H](C(=O)O)[C@@H](c3ccc4c(c3)OCO4)CN2CC(=O)Nc2c(CC)cccc2CC)cc1,"cell-free assay, competition with immobilised ligand",1 µM,90%
COc1ncc2cc3ccccc3nc2c1C#N,"cell-free assay, competition with immobilised ligand",5 µM,91%
Cc1nccc(COC(=O)N2C[C@@H]3[C@@H](CNC(=O)c4ccc5[nH]nnc5c4)[C@@H]3C2)n1,"cell-free assay, competition with immobilised ligand",1 µM,99%
F[C@@H]1CCN(c2nccc(-c3cnn4ncccc34)n2)C1,binding,1 µM,76%
CNC(=O)[C@@H]1CC[C@@H](n2c(-c3ccc4cnccc4c3)nc3ccc(C(=O)NCc4cccc(C(N)=O)c4)cc32)C1,"binding, competition with immobilised ligand",1 µM,100%
Cc1cnn2ncc(-c3ccnc(N(C)C)n3)c2c1,binding,1 µM,100%
C[C@@H](c1ccc(-n2cnc3c(N)ncnc32)cc1)N1CCc2nn(C)c(Cc3ccccc3)c2C1=O,"binding, competition with immobilised ligand",0.1 µM,97%
c1cnn2ncc(-c3ccnc(N4CCC45COC5)n3)c2c1,binding,1 µM,77%
CN(C)c1ncnc(-c2ccc3nc(Nc4cc(CN5CCN(C(=O)CC(F)(F)F)CC5)ccn4)[nH]c3c2)c1Cl,"cell-free assay, competition with immobilised ligand",1 µM,100%
CC1CCCN1c1nccc(-c2cnn3ncccc23)n1 (stereo not drawn),binding,1 µM,100%
FC(F)(F)c1ccc2c(c1)nc(-c1cccnc1)n2C1CC1,"cell-free assay, competition with immobilised ligand",1 µM,100%
N[C@H]1CCN(c2nccc(-c3cnn4ncccc34)n2)C1,binding,1 µM,100%
CC(=O)N1CCC(c2ccc(C(=O)NC(=N)N)cc2C(F)(F)F)CC1,"cell-free assay, competition with immobilised ligand",1 µM,100%
